Reference: ChEMBL document CHEMBL1142065, “In vitro and in vivo activities of a new cephalosporin, FR264205, against Pseudomonas aeruginosa” (2007)
≈ marks a conversion by molar mass, not a printed value. Calls of active or inactive are those of the source. No cut-off for these calls is given here.

How the values were obtained:
[1] = test system: Pseudomonas aeruginosa; test: Antibacterial activity against Pseudomonas aeruginosa; type: functional
In short: (§1)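 Agar dilution MIC per NCCLS (CLSI) M7-A7 on Mueller-Hinton agar with twofold serial drug dilutions. Inoculum 10^4 CFU per spot, aerobic incubation 18 to 20 h at 35°C. MIC is the lowest concentration preventing visible growth.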

[2] = test system: Pseudomonas aeruginosa; test: Antibacterial activity against ceftazidime-resistant Pseudomonas aeruginosa; type: functional; in short: as §1
[3] = test system: Pseudomonas aeruginosa; test: Antibacterial activity against imipenem-resistant Pseudomonas aeruginosa; type: functional; in short: as §1
[4] = test system: Pseudomonas aeruginosa; test: Antibacterial activity against ciprofloxacin-resistant Pseudomonas aeruginosa; type: functional; in short: as §1
[5] = test system: Pseudomonas aeruginosa; test: Antibacterial activity against Pseudomonas aeruginosa FP1380 expressing constitutive AmpC; type: functional
In short: (§2)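 MIC by agar dilution (CLSI M7-A7) on Mueller-Hinton agar with twofold serial drug dilutions; 10^4 CFU spotted per spot; aerobic incubation 18 to 20 h at 35°C; MIC read as lowest concentration preventing visible growth.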

[6] = test system: Pseudomonas aeruginosa; test: Antibacterial activity against Pseudomonas aeruginosa PAO1456 expressing constitutive AmpC; type: functional; in short: as §1
[7] = test system: Pseudomonas aeruginosa; test: Antibacterial activity against Pseudomonas aeruginosa PAO4069 expressing inducible AmpC; type: functional; in short: as §1
[8] = test system: Pseudomonas aeruginosa; test: Antibacterial activity against Pseudomonas aeruginosa KG2212 producing MexAB-OprM efflux pump; type: functional; in short: as §1
[9] = test system: Pseudomonas aeruginosa; test: Antibacterial activity against Pseudomonas aeruginosa KG3056 producing MexCD-OprJ efflux pump; type: functional; in short: as §1
[10] = test system: Pseudomonas aeruginosa; test: Antibacterial activity against Pseudomonas aeruginosa KG4545 producing MexXY efflux pump; type: functional; in short: as §1
[11] = test system: Escherichia coli; test: Antibacterial activity against Escherichia coli C600 expressing ESBL TEM3; type: functional; in short: as §2
[12] = test system: Escherichia coli; test: Antibacterial activity against Escherichia coli C600 expressing ESBL TEM4; type: functional; in short: as §2
[13] = test system: Escherichia coli; test: Antibacterial activity against Escherichia coli C600 expressing ESBL TEM5; type: functional; in short: as §2
[14] = test system: Escherichia coli; test: Antibacterial activity against Escherichia coli C600 expressing ESBL TEM6; type: functional; in short: as §2
[15] = test system: Escherichia coli; test: Antibacterial activity against Escherichia coli C600 expressing ESBL TEM8; type: functional; in short: as §2
[16] = test system: Escherichia coli; test: Antibacterial activity against Escherichia coli C600 expressing ESBL TEM9; type: functional; in short: as §2
[17] = test system: Escherichia coli; test: Antibacterial activity against Escherichia coli C600 expressing ESBL SHV2; type: functional; in short: as §2
[18] = test system: Escherichia coli; test: Antibacterial activity against Escherichia coli C600 expressing ESBL SHV3; type: functional; in short: as §2
[19] = test system: Escherichia coli; test: Antibacterial activity against Escherichia coli C600 expressing ESBL SHV4; type: functional; in short: as §2
[20] = test system: Escherichia coli; test: Antibacterial activity against Escherichia coli C600 expressing ESBL OXA2; type: functional; in short: as §2
[21] = test system: Escherichia coli; test: Antibacterial activity against Escherichia coli C600 expressing ESBL CTX-M3; type: functional; in short: as §2
[22] = test system: Escherichia coli; test: Antibacterial activity against Escherichia coli C600 expressing ESBL CTX-M18; type: functional; in short: as §2
[23] = test system: Escherichia coli; test: Antibacterial activity against Escherichia coli C600; type: functional; in short: as §2
[24] = test system: Pseudomonas aeruginosa; test: Antibacterial activity against Pseudomonas aeruginosa 22029 expressing metallo beta lactamase; type: functional; in short: as §1
[25] = test system: Pseudomonas aeruginosa; test: Antibacterial activity against Pseudomonas aeruginosa KG4001 producing MexEF-OprN efflux pump; type: functional; in short: as §1
[26] = test system: Pseudomonas aeruginosa; test: Antibacterial activity against Pseudomonas aeruginosa PAO1; type: functional; in short: as §1
[27] = test system: Pseudomonas aeruginosa; test: Antibacterial activity against Pseudomonas aeruginosa PAO4222; type: functional; in short: as §1
[28] = test system: Pseudomonas aeruginosa; test: Reduction in susceptibility against Pseudomonas aeruginosa PAO1 after single passage; type: functional, organism-based
In short: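 PAO1 passaged daily for five consecutive days in fresh Mueller-Hinton broth with twofold drug dilution series. Each next inoculum came from the tube at one-fourth the MIC. MIC change was followed across passages.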

[29] = test system: Pseudomonas aeruginosa; test: Antibacterial activity against Pseudomonas aeruginosa 93; type: functional; in short: as §2
[30] = test system: Pseudomonas aeruginosa; test: Efficacy against Pseudomonas aeruginosa 93 pulmonary infection in mouse assessed as reduction in bacterial counts at 2 mg/kg, sc; type: functional, organism-based; parameters: dose 2 mg/kg
In short: (§3)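 Male ICR mice (4 weeks), made neutropenic with cyclophosphamide 200 mg/kg ip 4 days before infection. Under pentobarbital anesthesia (50 mg/kg iv) they were challenged intranasally with 3.30 log10 CFU of strain 93, grown on tryptic soy agar 35°C 20 h and suspended in saline. Dosed sc twice daily for 3 days from 3 h post-infection. Lung viable counts taken the day after last dose; 6 mice/dose.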

[31] = test system: Pseudomonas aeruginosa; test: Efficacy against Pseudomonas aeruginosa 93 pulmonary infection in mouse assessed as reduction in bacterial counts at 10 mg/kg, sc; type: functional, organism-based; parameters: dose 10 mg/kg; in short: as §3
[32] = test system: Pseudomonas aeruginosa; test: Efficacy against Pseudomonas aeruginosa 93 assessed as reduction in bacterial counts in mouse urinary tract infection model at 0.5 mg/kg; type: functional, organism-based; parameters: dose 0.5 mg/kg; details: Urine
In short: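 Female ICR mice (4 weeks) were denied water 1 day. Under pentobarbital anesthesia they received 4.32 log10 CFU of strain 93 via the […], which was then clamped 5 h. Dosed sc at 5 h post-challenge plus twice daily for 2 days. Bilateral kidney viable counts taken the day after last treatment; 6 mice/dose.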

[33] = test system: Escherichia coli; test: Antibacterial activity against Escherichia coli C600 expressing ESBL TEM7; type: functional; in short: as §2
[34] = test system: Escherichia coli; test: Antibacterial activity against Escherichia coli C600 expressing TEM1; type: functional; in short: as §2
[35] = test system: Escherichia coli; test: Antibacterial activity against Escherichia coli C600 expressing TEM2; type: functional; in short: as §2
[36] = test system: Escherichia coli; test: Antibacterial activity against Escherichia coli C600 expressing SHV1; type: functional; in short: as §2
[37] = test system: Escherichia coli; test: Antibacterial activity against Escherichia coli C600 expressing OXA1; type: functional; in short: as §2

SMILES: O=C(O)c1cn(C2CC2)c2cc(N3CCNCC3)c(F)cc2c1=O [CIPROFLOXACIN]
- MIC50 [1]: 0.25 µg/mL (≈ 0.754 µM)
- MIC90 [1]: 8 µg/mL (≈ 24.1 µM)
- MIC50 [2]: 2 µg/mL (≈ 6.04 µM)
- MIC90 [2]: 64 µg/mL (≈ 193 µM)
- MIC50 [3]: 1 µg/mL (≈ 3.02 µM)
- MIC90 [3]: 8 µg/mL (≈ 24.1 µM)
- MIC50 [4]: 8 µg/mL (≈ 24.1 µM)
- MIC90 [4]: 64 µg/mL (≈ 193 µM)

SMILES: C[C@@H](O)[C@H]1C(=O)N2C(C(=O)O)=C(SCCNC=N)C[C@H]12 [IMIPENEM ANHYDROUS]
- MIC [5]: 0.5 µg/mL (≈ 1.67 µM)
- MIC [6]: 1 µg/mL (≈ 3.34 µM)
- MIC [7]: 1 µg/mL (≈ 3.34 µM)
- MIC [8]: 1 µg/mL (≈ 3.34 µM)
- MIC [9]: 0.5 µg/mL (≈ 1.67 µM)
- MIC [10]: 1 µg/mL (≈ 3.34 µM)
- MIC [11]: 0.25 µg/mL (≈ 0.835 µM)
- MIC [12]: 0.25 µg/mL (≈ 0.835 µM)
- MIC [13]: 0.25 µg/mL (≈ 0.835 µM)
- MIC [14]: 0.25 µg/mL (≈ 0.835 µM)
- MIC [15]: 0.25 µg/mL (≈ 0.835 µM)
- MIC [16]: 0.25 µg/mL (≈ 0.835 µM)
- MIC [17]: 0.25 µg/mL (≈ 0.835 µM)
- MIC [18]: 0.25 µg/mL (≈ 0.835 µM)
- MIC [19]: 0.25 µg/mL (≈ 0.835 µM)
- MIC [20]: 0.25 µg/mL (≈ 0.835 µM)
- MIC [21]: 0.25 µg/mL (≈ 0.835 µM)
- MIC [22]: 0.25 µg/mL (≈ 0.835 µM)
- MIC [23]: 0.25 µg/mL (≈ 0.835 µM)
- MIC [24]: 128 µg/mL (≈ 428 µM)
- MIC [25]: 1 µg/mL (≈ 3.34 µM)
- MIC [26]: 4 µg/mL (≈ 13.4 µM)
- MIC [27]: 1 µg/mL (≈ 3.34 µM)
- Activity [28]: Active
- MIC [29]: 1 µg/mL (≈ 3.34 µM)
- Activity [30]: Active
- Activity [31]: Active
- Activity [32]: Active
- MIC [33]: 0.25 µg/mL (≈ 0.835 µM)
- MIC50 [1]: 2 µg/mL (≈ 6.68 µM)
- MIC90 [1]: 16 µg/mL (≈ 53.4 µM)
- MIC50 [2]: 16 µg/mL (≈ 53.4 µM)
- MIC90 [2]: 32 µg/mL (≈ 107 µM)
- MIC [3]: 16 µg/mL (≈ 53.4 µM)
- MIC50 [3]: 16 µg/mL (≈ 53.4 µM)
- MIC90 [3]: 32 µg/mL (≈ 107 µM)
- MIC50 [4]: 8 µg/mL (≈ 26.7 µM)
- MIC90 [4]: 16 µg/mL (≈ 53.4 µM)
- MIC [34]: 0.125 µg/mL (≈ 0.418 µM)
- MIC [35]: 0.25 µg/mL (≈ 0.835 µM)
- MIC [36]: 0.25 µg/mL (≈ 0.835 µM)
- MIC [37]: 0.25 µg/mL (≈ 0.835 µM)
